Results published in ChEMBL document CHEMBL3351317 (J Med Chem, 2014).

Legend:
[1] = Distribution coefficient, log D between 1-octonol and aqueous phosphate buffer at pH 7.4; format: physicochemical; conditions: 1-octanol/aqueous phosphate buffer
Outline: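 logD measured as distribution between 1-octanol and aqueous phosphate buffer, pH 7.4.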

[2] = Intrinsic clearance in rat hepatocytes assessed per million cells; format: ADME, cell-based, Hepatocyte; conditions: read-out: CLH

## C[C@@H]1CN(c2nnc(C(F)(F)F)o2)CCN1c1ncc(OCc2ccc(S(C)(=O)=O)cc2F)cn1
[1]
  logD: 3

## C[C@@H]1CN(c2nnc(C(F)(F)F)o2)CCN1c1ncc(OCc2ccc(S(C)(=O)=O)cc2C#N)cn1
[1]
  logD: 2.6

## C[C@@H]1CN(c2nnc(C(F)(F)F)o2)CCN1c1ncc(OCc2ccc(C#N)cc2C#N)cn1
[1]
  logD: 2.8

## C[C@@H]1CN(c2nnc(C(F)(F)F)o2)CCN1c1ncc(OCc2ccc(S(C)(=O)=O)cc2)cn1
[1]
  logD: 2.8

## C[C@@H]1CN(c2nnc(C(F)(F)F)o2)CCN1c1ncc(OCc2ccc(CS(C)(=O)=O)cc2)cn1
[1]
  logD: 2.6

## C[C@@H]1CN(c2nnc(C(F)(F)F)o2)CCN1c1ncc(OCc2ccc(C#N)cc2F)cn1
[1]
  logD: 3.8

## C[C@@H]1CN(c2nnc(C(F)(F)F)o2)CCN1c1ncc(OCc2ccc(-n3cnnn3)cc2F)cn1
[1]
  logD: 3.6

## C[C@@H]1CN(c2nnc(C(F)(F)F)o2)CCN1c1ncc(OCc2ccc(CS(C)(=O)=O)cc2F)cn1
[1]
  logD: 2.9
[2]
  hepatocyte CLint: 9 µL/min/1e6 cells

## C[C@@H]1CN(c2nnc(C(F)(F)F)o2)CCN1c1ncc(OCc2ccc(OS(C)(=O)=O)cc2F)cn1
[1]
  logD: 3.7

## C[C@@H]1CN(c2nnc(C(F)(F)F)o2)CCN1c1ncc(OCc2ccc(C[S+](C)[O-])cc2F)cn1 (some centres not stated)
[1]
  logD: 2.6
[2]
  hepatocyte CLint: 53 µL/min/1e6 cells
